# Where two headings read alike, the source gives them in different places.
# What was measured:
# [1] = format: in vivo, Rowett nude rats; details: for half-life / AUC: male, Rowett nude (Cr:NIH-ru), rat
# Outline: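 Male Rowett nude rats dosed once with drug in saline: 2 mg kg−1 i.p., or aerosol over 90 min nose-only (0.6 mg kg−1 deposited). Deposited dose = aerosol concentration × minute volume × time × deposition fraction (~10%) ÷ body weight. Three rats per group killed at each of 11 times over 96 h. Plasma and lung extracted by solid-phase extraction; LC/MS/MS on C18 column (25 °C), positive ESI. Non-compartmental analysis of per-time-point means.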
# [2] = system: Calu-6 cells; assay: Orthotopic lung cancer model, tumour burden; format: in vivo, Rowett nude rats; details: for reduction in tumour burden: vs vehicle
# Outline: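 Calu-6 cells instilled orotracheally into male nude rats. From 3 weeks, groups of 20 received saline, 2 mg kg−1 i.p., or 0.6 mg kg−1 aerosol on 4 consecutive days over 4 weeks. At 7 weeks, lungs weighed; burden = tumour-bearing minus normal lung weight (rats without tumour cells). Lungs inflated with 10% neutral-buffered formalin at 25 cm for 6 h; 5-μm paraffin sections, H&E. t-test/ANOVA.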
# [3] = Aerosol characterisation; format: physicochemical; details: nebulised solution 5 mg ml^−1, Pari LC Plus nebulisers
# Outline: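 Aerosol from a 5 mg ml−1 solution made by three jet nebulisers, piped through a ~24 in, 1.58-cm stainless tube into a 52-port flow-past nose-only chamber (exhaust ~14 l min−1). Concentration measured gravimetrically on membrane filters. Particle size sampled from the breathing zone with a Mercer-style cascade impactor at ~2.0 l min−1; MMAD calculated from the impactor data.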
# [4] = system: Calu-6 cells; details: systemic delivery, previous study; ref Belinsky et al, 2011; cited from earlier work
# [5] = system: Calu-6 tumours; assay: Gene expression in lung tumours; format: in vivo, Rowett nude rats
# Outline: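 Male nude rats (8–10 weeks) given orotracheal Calu-6 cells. From week 3 they received saline, 2 mg kg−1 i.p., or 0.6 mg kg−1 aerosol on 4 consecutive days for 4 weeks. Five tumours from each of four rats per group; RNA by TRI-reagent, 1 μg reverse transcribed; TaqMan qPCR normalised to GAPDH. 2−ΔΔCt relative to vehicle tumours; triplicate assays; mean±s.e.m.; two-sample t-test.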
# [6] = system: Calu-6 tumours; assay: Gene methylation profiling of tumours; format: in vivo, Rowett nude rats
# Outline: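 Bisulphite-treated DNA from Calu-6 lung tumours (three per rat, four rats per group: vehicle, i.p. or aerosol) run on HM450K arrays. Normal bronchial epithelial lines from three never smokers used as reference. Probes from 200 bp 5′ of TSS through 5′-UTR; X, Y and imprinted genes excluded. Background corrected by normal-exponential method; β-values 0–1. Genes with normal β ⩾0.2 excluded. Vehicle β ⩾0.45 counted as methylated; ⩾20% β drop counted as demethylation.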
# [7] = system: lung cancer; details: nebuliser, ref Lemarie et al, 2011, cited from earlier work
# [8] = aerosol, 0.6 mg kg^−1 inhaled deposited dose, 90 min nose-only, single dose
# [9] = plasma, inhaled or intranasal, 0.6 mg/kg
# [10] = systemic, intraperitoneal injection 2 mg kg^−1, single dose
structure (smiles),measurement,setting,value
"Nc1ncn([C@@H]2O[C@H](CO)[C@@H](O)[C@H]2O)c(=O)n1 [5-Aza, 5-azacytidine]",AUC Lung,[1]; [8],8460 ng·h/mL
same,Concentrationmax Lung,[1]; [8],7883 ng/mL
same,Concentrationmax Plasma,[1]; [8],893 ng/mL
same,half-life,"[1]; lung, inhaled or intranasal, 0.6 mg/kg",110 min
same,half-life,"[1]; lung, ip, 2 mg/kg",8.4 min
same,AUC,[1]; [9],1890 ng·h/mL
same,half-life,[1]; [9],74.4 min
same,AUC,"[1]; plasma, ip, 2 mg/kg",19100 ng·h/mL
same,half-life,"[1]; plasma, ip, 2 mg/kg",25.2 min
same,AUC Lung,[1]; [10],1082 ng·h/mL
same,Concentrationmax Lung,[1]; [10],2147 ng/mL
same,Concentrationmax Plasma,[1]; [10],15 492 ng ml^−1
same,"Lung weight, mean±s.d.","[2]; aerosol 0.6 mg kg^−1, 4 consecutive days over 4 consecutive weeks, N=17",3.72 ± 0.82 g
same,reduction in tumour burden,[2]; aerosol delivery over 4 weeks,29%
same,removal of the pleomorphic cell population of tumours,"[2]; inhaled delivery, histology (not shown)",equally effective as systemic delivery
same,weight gain of rats,[2]; irrespective of treatment route,15–20%
same,"Lung weight, mean±s.d.","[2]; systemic 2 mg kg^−1, 4 consecutive days over 4 consecutive weeks, N=18",3.58 ± 0.95 g
same,reduction in tumour burden,[2]; systemic delivery over 4 weeks,34%
same,average MMAD (mean mass aerodynamic diameter),[3],0.71 μm
same,pleomorphic cell population in residual tumour,[4],< 5 % of the residual tumour
same,effect on the expression of Bik,"[5]; aerosol delivery compared with systemic delivery, P<0.001",more profound effect
same,expression of p21 (WAF1),[5]; following systemic or aerosol delivery,increased to a similar extent
same,average number of genes showing ⩾20% demethylation,[6]; aerosol delivery,521 genes
same,genes classified as methylated in the Calu-6 tumours that responded,"[6]; aerosol delivery, on average",approximately 50%
same,genes commonly demethylated in 75% of tumours,[6]; aerosol exposure,501 genes
same,genes in common across all tumours demethylated ⩾20%,[6]; aerosol-treated rats,300 genes
same,average number of genes showing ⩾20% demethylation,[6]; systemic delivery,352 genes
same,genes commonly demethylated in 75% of tumours,[6]; systemic exposure,275 genes
same,genes in common across all tumours demethylated ⩾20%,[6]; systemic treatment,20 genes
Nc1ccn([C@@H]2O[C@H](CO)[C@@H](O)C2(F)F)c(=O)n1 [Gemcitabine],"total dose delivered to the lungs, on average",[7]; 1 day per week for 9 consecutive weeks,42±16%
same,toxicity,[7],"no haematologic toxicity, nephrotoxicity, or neurotoxicity were observed"

# — article PMC3790193 (British Journal of Cancer, 2013)
